Experimental data as given in PMC7885995 (Oncogene, 2020).

Legend:
[1] = test system: caspase 3/7 activation in GBM cells; assay: Caspase 3/7 activation; format: cell-based, human
Outline: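 Cells pretreated with 1–200μM QVD-OPh or 100μM Z-VAD-FMK received MED2 or CTL2. They were lifted with their media and stained for 30 min at RT with CellEvent green caspase 3/7 dye, Annexin-V AlexaFluor 647 and SYTOX orange in Annexin-V binding buffer. Imaging was on Xcyto10 at 4X with channel compensation. Read-out was mean caspase fluorescence per cell relative to CTL2 (n>5000 cells).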

GBM PDX lines = assay: BAPTA calcium chelation before MED2; format: cell-based, human; settings: BAPTA pretreatment, low concentrations, 5-hour CTL2/MED2; X1441, JX39, JX59
Outline: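 Cells were pretreated with BAPTA-AM and then exposed to CTL2 or MED2 for 5 h, at 2.5 μM for X1441 and 5 μM for JX39 and JX59, with relative viability as read-out. For SYTOX, cells were pretreated with 50μM BAPTA and given peptide for 1.5 h. Percent SYTOX-positive cells was scored on the Xcyto10 image cytometer at 4X. Analysis used two-way ANOVA with Tukey's test.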

athymic nude mice = assay: In vivo MED2-CY7 biodistribution, tumor-naïve mice; parameters: species or system mouse; settings: 3 hours
[2] = test system: X1016 PDX implanted into the brain of athymic nude mice; assay: In vivo MED2-CY7 accumulation in orthotopic GBM PDX; parameters: species or system mouse; settings: tail-vein, 3 hours, Pearl / Odyssey CLx imaging
Outline: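 6-week-old female athymic nude mice were stereotactically implanted with 5 × 10^5 X1016 cells into the caudate putamen 1 week before dosing. They were sorted by bioluminescence for similar tumor burden and randomized, unblinded, to two doses of Cy7-labeled peptide. Peptide in 100 μL saline went by tail vein, with sacrifice at 3 h. Brains were formalin-fixed, cut into 5 mm coronal slices and imaged on Pearl. Paraffin sections were H&E-stained or imaged on Odyssey CLx at […].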

[3] = test system: X1441 (proneural GBM PDX); assay: Cell viability; format: cell-based, human; settings: X1441, 2.5μM MED2, 72 h, n=4
Outline: (§1)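 1 × 10^4 Trypan blue-counted live cells were plated in 90 μL medium in 4 replicates; PDX cells were kept in neurosphere medium and NHAs in standard medium. Peptide (PBS-reconstituted, added as 10X in medium) went on 2 h after plating. CellTiter-Glo ATP luminescence was read at 72 h. MED2 RLU was normalized to CTL2 (5 μM for 1–5 μM; 10 μM for 10 μM). GI50 was interpolated from a standard curve.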

[4] = test system: GBM PDX lines (proneural, classical, mesenchymal subtypes); assay: Cell viability, statements for groups of GBM PDX lines; format: cell-based, human; settings: multiple PDX subtypes, 5μM CTL2/MED2, 9 hours, p>0.05
[5] = test system: normal human astrocytes (NHAs); assay: Cell viability; format: cell-based; settings: CellTiter-Glo, 72 h
Outline: as §1

JX12 (classical GBM PDX) = assay: Cell viability; format: cell-based, human; settings: JX12, 5μM MED2, normalized to 5μM CTL2, 72 h, n=4
Outline: as §1

[6] = test system: XD456 (proneural GBM PDX); assay: Cell viability; format: cell-based, human; settings: XD456, 2.5μM MED2, 72 h, n=4
Outline: as §1

JX14 (classical GBM PDX) = assay: Cell viability; format: cell-based, human; settings: JX14, 10μM MED2, normalized to 10μM CTL2, 72 h, n=4
Outline: as §1

[7] = test system: JX59 (mesenchymal GBM PDX); assay: Cell viability; format: cell-based, human; settings: JX59, 10μM MED2, normalized to 10μM CTL2, 72 h, n=4
Outline: as §1

JX39 (classical GBM PDX) = assay: Cell viability; format: cell-based, human; settings: JX39, 5μM MED2, normalized to 5μM CTL2, 72 h, n=4
Outline: as §1

PARP1 cleavage in XD456 = assay: PARP1 cleavage immunoblot; format: cell-based, human; settings: XD456, 3μM MED2, 5 and 24 hours
[8] = test system: JX22 (mesenchymal GBM PDX); assay: Cell viability; format: cell-based, human; settings: JX22, 10μM MED2, normalized to 10μM CTL2, 72 h, n=4
Outline: as §1

[9] = test system: intracellular calcium in XD456; assay: Fluo-4 calcium imaging; format: cell-based, human; settings: XD456, 3μM, serial imaging over two hours
Outline: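 1 × 10^5 XD456 cells were attached in 24-well plates and loaded at 37C for 1.5 h in 1X Fluo-4 direct calcium assay buffer with 5mM probenecid. SYTOX and then 3μM CTL2 or MED2 were added. Serial live images, including one taken before peptide, were acquired at 10X on an EVOS FL using GFP and RFP channels.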

XD456 = assay: Time-lapse imaging and SYTOX uptake; format: cell-based, human; settings: XD456, 3μM, time-lapse imaging
Outline: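 XD456 cells were given 3μM MED2 and tracked by time-lapse still frames at 10X. For membrane permeabilization, cells received 5μM CTL2 or MED2 and were imaged every 5 min for 125 min at 20X. Imaging was on CellInsight CX7 in a heated CO2 chamber using Hoechst and SYTOX orange channels. Mean SYTOX intensity per cell was scored from n>400 cells.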

CC(C)[C@H](NC(=O)c1ccc2ccccc2n1)C(=O)N[C@@H](CC(=O)O)C(=O)COc1c(F)cccc1F [QVD-OPh, reference compound]
reduction in MED2-induced caspase 3/7 activation ([1]; doubled QVD-OPh (200μM), n>5000): 50%

CC(=O)OCOC(=O)CN(CC(=O)OCOC(C)=O)c1ccccc1OCCOc1ccccc1N(CC(=O)OCOC(C)=O)CC(=O)OCOC(C)=O [BAPTA, BAPTA-AM]
protection against MED2 cytotoxicity (GBM PDX lines): no protective effects

KKKKKRFSFKKSFKLSGFSFKKNKK-LC- K(Lumiprobe CY7) [MED2-CY7]
organs with greatest fluorescence intensity per mg tissue (athymic nude mice; 5 or 10 nanomoles, tail-vein, LI-COR Pearl, n=3 per dose group): kidney, liver, small and large intestines | brain partitioning (athymic nude mice; 5 or 10 nanomoles, tail-vein, n=3 per dose group): only a small percentage of total peptide reaching the brain | increase in brain (periventricular) fluorescence per mg tissue, 10nmol vs 5nmol (athymic nude mice; tail-vein injection, tumor-naïve nude mice, Pearl imaging, n=3, p=0.026): greater than threefold | fluorescence in tumor-burdened regions of the brain compared to normal brain [2]: substantial increases

CC(C)C[C@H](NC(=O)[C@H](CCCCN)NC(=O)[C@H](Cc1ccccc1)NC(=O)[C@H](CO)NC(=O)[C@H](CCCCN)NC(=O)[C@H](CCCCN)NC(=O)[C@H](Cc1ccccc1)NC(=O)[C@H](CO)NC(=O)[C@H](Cc1ccccc1)NC(=O)[C@H](CCCNC(=N)N)NC(=O)[C@H](CCCCN)NC(=O)[C@H](CCCCN)NC(=O)[C@H](CCCCN)NC(=O)[C@H](CCCCN)NC(=O)[C@H](CCCCN)NC(=O)[C@@H](N)CSC1CC(=O)N(CCC(=O)N[C@@H](Cc2ccc(O)cc2)C(=O)NCC(=O)N[C@@H](CCCNC(=N)N)C(=O)N[C@@H](CCCCN)C(=O)N[C@@H](CCCCN)C(=O)N[C@@H](CCCNC(=N)N)C(=O)N[C@@H](CCCNC(=N)N)C(=O)N[C@@H](CCC(N)=O)C(=O)N[C@@H](CCCNC(=N)N)C(=O)N[C@@H](CCCNC(=N)N)C(=O)N[C@@H](CCCNC(=N)N)C(N)=O)C1=O)C(=O)N[C@@H](CO)C(=O)NCC(=O)N[C@@H](Cc1ccccc1)C(=O)N[C@@H](CO)C(=O)N[C@@H](Cc1ccccc1)C(=O)N[C@@H](CCCCN)C(=O)N[C@@H](CCCCN)C(=O)N[C@@H](CC(N)=O)C(=O)N[C@@H](CCCCN)C(=O)N[C@@H](CCCCN)C(N)=O (some centres unmarked) [MED2]
caspase 3/7 activation compared with CTL2 ([1]; MED2 treatment, P<0.001, n>5000): increased caspase 3/7 activation | reduction in viability [3]: > 50% | inhibition of viability in adherent vs suspension cells [4]: equally effective | change in NHA viability ([5]; 5μM and 10μM): increases in viability | toxicity in NHAs ([5]; 10μM): no toxicity | reduction in viability (JX12 (classical GBM PDX)): > 50% | reduction in viability [6]: > 50% | reduction in viability (JX14 (classical GBM PDX)): > 50% | reduction in viability [7]: > 50% | reduction in viability (JX39 (classical GBM PDX)): > 50% | PARP1 cleavage pattern (PARP1 cleavage in XD456): loss of both 122kD and 89kD bands with the formation of an approximately 72 kD band | reduction in viability [8]: > 50% | Fluo-4 intensity (intracellular calcium) [9]: increased within minutes | onset of morphological effects and signs of cellular injury (XD456): ≤ 1 hour
